# Experimental data as given in ChEMBL document CHEMBL1933008, “Novel 2-(2-(4-aryloxybenzylidene) hydrazinyl)benzothiazole derivatives as anti-tubercular agents” (2012).
# Tested on: Mycobacterium tuberculosis
# Assay: Antitubercular activity against Mycobacterium tuberculosis
# Type: functional
# Conditions: not given
# How it was run: (§1)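 M. tuberculosis H37Rv suspension seeded at 10^5 cells per well in Middlebrook 7H9 broth. Compounds serially diluted directly on the plate; control got equivalent DMSO. Incubated 37 °C for 7 days, then 0.02% fresh resazurin added and incubated a further 48 h. MIC read visually as the lowest concentration giving complete inhibition (no blue-to-pink change).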
row,Structure (SMILES),MIC [µg/mL]
1,Oc1cc(Cl)ccc1Oc1ccc(Cl)cc1Cl [TRICLOSAN],5

# Tested on: Mycobacterium tuberculosis
# Assay: Antitubercular activity against Mycobacterium tuberculosis H37Rv after 7 days by Resazurin microtiter assay
# Type: functional
# Conditions: 168 h
# How it was run: as §1
row,Structure (SMILES),MIC [µg/mL]
1,Cc1ccc2nc(NN)sc2c1,222
2,NNC(=O)c1ccncc1 [ISONIAZID],0.4
3,O=[N+]([O-])c1ccc2nc(N/N=C\c3ccc(Oc4ccc(Cl)cc4Cl)cc3)sc2c1,23.5
4,Cc1cc(Oc2ccc(/C=N\Nc3nc4ccc(Cl)cc4s3)cc2)ccc1Cl,4.5
5,COc1ccc2nc(N/N=C\c3ccc(Oc4ccccc4Cl)cc3)sc2c1,19.5
6,Cc1ccc2nc(N/N=C\c3ccc(Oc4ccc(Cl)cc4Cl)cc3)sc2c1,12.6
7,Cc1ccc2nc(N/N=C\c3ccc(Oc4ccc(Cl)c(C)c4)cc3)sc2c1,15
8,NNc1nc2ccccc2s1,288
9,O=Cc1ccc(Oc2ccccc2Cl)cc1,123
10,Cc1ccc2nc(N/N=C\c3ccc(Oc4ccccc4)cc3)sc2c1,9.13
11,COc1ccc2nc(N/N=C\c3ccc(Oc4ccc(Cl)cc4Cl)cc3)sc2c1,27.5
12,COc1ccc2nc(N/N=C\c3ccc(Oc4ccc(Cl)cc4)cc3)sc2c1,8
13,O=[N+]([O-])c1ccc2nc(N/N=C\c3ccc(Oc4ccccc4)cc3)sc2c1,29
14,Cc1cc(Oc2ccc(/C=N\Nc3nc4ccc([N+](=O)[O-])cc4s3)cc2)ccc1Cl,21.5
15,COc1ccc2nc(N/N=C\c3ccc(Oc4ccccc4)cc3)sc2c1,16.5
16,Cc1ccc2nc(N/N=C\c3ccc(Oc4ccccc4Cl)cc3)sc2c1,4.75

row,Structure (SMILES),MIC [µg/mL]
1,Cc1cc(Oc2ccc(/C=N\Nc3nc4ccccc4s3)cc2)ccc1Cl,6.63
2,O=Cc1ccc(Oc2ccccc2)cc1,133
3,Clc1ccc(Oc2ccc(/C=N\Nc3nc4ccccc4s3)cc2)c(Cl)c1,2.63
4,Clc1ccccc1Oc1ccc(/C=N\Nc2nc3ccccc3s2)cc1,6
5,O=[N+]([O-])c1ccc2nc(N/N=C\c3ccc(Oc4ccccc4Cl)cc3)sc2c1,29.5
6,Clc1ccc(Oc2ccc(/C=N\Nc3nc4ccccc4s3)cc2)cc1,2.94
7,Clc1ccc(Oc2ccc(/C=N/Nc3nc4ccc(Cl)cc4s3)cc2)c(Cl)c1,1.5
8,Cc1ccc2nc(N/N=C\c3ccc(Oc4ccc(Cl)cc4)cc3)sc2c1,15
9,Clc1ccc(Oc2ccc(/C=N\Nc3nc4ccc(Cl)cc4s3)cc2)cc1,2.25
10,Clc1ccc2nc(N/N=C\c3ccc(Oc4ccccc4)cc3)sc2c1,5.5
11,O=[N+]([O-])c1ccc2nc(N/N=C\c3ccc(Oc4ccc(Cl)cc4)cc3)sc2c1,26.5
12,COc1ccc2nc(N/N=C\c3ccc(Oc4ccc(Cl)c(C)c4)cc3)sc2c1,27
13,Clc1ccc2nc(N/N=C\c3ccc(Oc4ccccc4Cl)cc3)sc2c1,2
14,O=Cc1ccc(Oc2ccc(Cl)cc2)cc1,117
15,NNc1nc2ccc(Cl)cc2s1,233
16,C(=N/Nc1nc2ccccc2s1)/c1ccc(Oc2ccccc2)cc1,12.7
